Bioassay records deposited in PubChem by Johns Hopkins Ion Channel Center.
Shown are actives, neighbours in structure and some others; about 3.5% of the full set was active somewhere.
MrgX1 antagonist: antagonists of human MrgX1 receptor, primary screen, HEK293 cells, Fluo-4 calcium flux; AID 588676, 2011; BAM8-22 antagonism; hits give low values; B-score at 10 µM; 1.3% of 310,000 active; Mas-related G-protein coupled receptor member X1 (Homo sapiens), Q96LB2;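 active = calcium-response B-score plate-corrected more than 3 library SD below zero, starting fluorescence within 5 deviations, no agonist response on first addition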;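 also: peak minus trough fluorescence over baseline after final BAM8-22 challenge near maximal dose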
Target sequence (Q96LB2 whole entry, looked up): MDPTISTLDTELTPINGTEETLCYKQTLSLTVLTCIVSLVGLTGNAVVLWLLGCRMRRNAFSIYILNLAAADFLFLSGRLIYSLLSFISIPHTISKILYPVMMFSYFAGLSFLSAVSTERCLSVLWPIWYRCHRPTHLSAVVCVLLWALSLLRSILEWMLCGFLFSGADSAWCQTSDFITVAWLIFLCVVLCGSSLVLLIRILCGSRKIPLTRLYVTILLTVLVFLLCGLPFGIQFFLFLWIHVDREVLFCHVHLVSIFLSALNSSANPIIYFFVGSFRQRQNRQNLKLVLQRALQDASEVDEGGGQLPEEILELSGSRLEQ
RGS4 inh: RGS4 inhibitors, primary screen, cell-based, HEK293 M3R inducible RGS4, calcium flux. Regulator of G-protein signaling 4 (Homo sapiens), P49798. Fluo-4 calcium flux; hits give high values; triggered by carbachol at its EC20. B-score at 10 µM. 0.45% of 310,000 active. AID 463165, 2010;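 active = B-score, a plate-corrected calcium signal, over three deviations above library mean, with baseline fluorescence within five deviations of library mean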;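 also: RGS4 expression induced by doxycycline in cells with stable M3 receptor; B-score is computed from the integrated fluorescence ratio over baseline after carbachol; higher B-score means a larger calcium signal and so more RGS4 inhibition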
Target sequence (P49798 whole entry, looked up): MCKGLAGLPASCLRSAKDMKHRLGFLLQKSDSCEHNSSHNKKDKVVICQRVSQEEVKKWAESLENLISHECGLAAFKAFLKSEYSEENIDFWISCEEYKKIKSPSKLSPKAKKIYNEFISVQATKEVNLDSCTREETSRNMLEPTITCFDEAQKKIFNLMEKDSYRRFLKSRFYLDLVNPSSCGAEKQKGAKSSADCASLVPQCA
MrgX1 ag: agonists of human MrgX1 receptor, primary screen, HEK293 cells, Fluo-4 calcium flux; Mas-related G-protein coupled receptor member X1 (Homo sapiens), Q96LB2; 0.44% of 310,000 active; Fluo-4 calcium fluorescence, agonist mode; hits give high values; B-score at 10 µM;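 active = calcium response B-score plate-corrected fluorescence ratio at least 3 library SD, with starting fluorescence B-score inside 5 SD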
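Assay system: stable human MrgX1 HEK293 cell line. Quantity: 15,000 cells per well. Schedule: cells plated overnight, dye loaded 0.5 h 37 °C, 0.5 h room temperature. Detection: Fluo-4 NW calcium-flux fluorescence, kinetic read. Read-out basis: peak-minus-minimum fluorescence over baseline, converted to B scores. Control set: positive and negative control wells on each plate.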
RGS4 act: RGS4 potentiators or activators, primary screen, cell-based, HEK293 M3R inducible RGS4, calcium flux | carbachol calcium flux Fluo4; hits give low values | 0.92% of 310,000 active | B-score at 10 µM;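 active = B-score of the integrated calcium signal more than 4 SD below the library mean, with starting fluorescence not abnormally high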;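 also: negative B-score means reduced calcium response which marks RGS4 activation or potentiation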
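Also added: carbachol at ECmax as muscarinic agonist stimulus; Assay system: HEK293 cells with stable M3R and inducible RGS4; Timing: overnight RGS4 induction, 30 min dye load 37 °C, 20 min compound RT; Measured by: Fluo4-AM (2 µM) calcium-flux fluorescence, kinetic read.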
MrgX1 PAM: positive allosteric modulators of MrgX1, primary screen, HEK293 cells, Fluo-4 calcium flux | Mas-related G-protein coupled receptor member X1 (Homo sapiens), Q96LB2 | FDSS; hits give high values | 0.63% of 310,000 active | B-score at 10 µM;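 active = plate-corrected calcium response at least 3 library SD above typical, normal starting fluorescence, not activating the receptor alone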;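 also: compound read alongside a low EC10 to EC30 dose of BAM8-22 agonist; peak minus trough fluorescence over baseline measured at the second addition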
Starred values were filed as active, the others as inactive; i = inactive; . = no result given.

SMILES	MrgX1 antagonist	RGS4 inh	MrgX1 ag	RGS4 act	MrgX1 PAM
COc1cccc(N2CCc3c(C)nc4ccc(Cl)cc4c32)c1	i	i	i	-7.5*	i
Cc1cc(C(=O)N/N=C/C=C/c2ccc(Br)cc2)n[nH]1	-5.6*	i	i	i	i
O=C1CC(c2ccc(Cl)cc2)CC(O)=C1C=NCc1ccc(Cl)c(Cl)c1 (configuration not stated)	i	i	i	-8*	i
CNC[C@H](CC1CCCCC1)NC[C@H](Cc1ccccc1)NCCC12CC3CC(CC(C3)C1)C2	-9.5*	i	i	-8.9*	7.7*
COc1ccc(OC)c(N(CC(=O)N2CCCC2)S(=O)(=O)c2ccc(C)cc2)c1	i	i	i	i	i
COC(=O)C1=C(C)NC(=O)/C1=C\c1cc(C)n(-c2ccccc2F)c1C	-5.5*	i	i	i	i
CNc1oc(/C=C/c2cccc(OC)c2)nc1C#N	i	i	i	i	i
CC(C)(O)c1[nH]c2ccc(C#N)cc2c1C(C)(C)O	i	i	i	i	i
Cc1ccc(NC(=O)c2ccc(CNc3c(N4CCC(C)CC4)c(=O)c3=O)cc2)cc1	i	i	i	i	i
CCOC(=O)N1CCN(C(=O)c2cc3c(-c4cccc(OC)c4)nn(C)c3s2)CC1	i	i	i	-7.1*	i
COc1cc([N+](=O)[O-])cc(/C=C2/SC(=S)N(Cc3ccccc3)C2=O)c1O	i	i	43*	-7.6*	i
O=C(CN1C(=O)NC2(CCCC2)C1=O)NCCC1=CCCCC1	i	i	i	-7.3*	i
CCn1c(-c2csc(-c3ccccc3)n2)n[nH]c1=S	i	i	i	i	i
CCC(C)/C(C)=N/NC(=O)c1ccc(COc2ccc(Cl)c(C)c2)cc1 (configuration not stated)	i	.	i	.	10*
O=C(NCc1ccc(F)cc1)C(=O)NCC1OCCCN1S(=O)(=O)c1cccs1 (configuration not stated)	i	i	i	i	i
CC1=NN(Cc2ccccc2)C(=O)C1	i	i	i	i	i
COc1ccc(-c2noc(CNC(=O)c3ccc4c(c3)OCO4)n2)cc1OC	i	i	i	i	i
CN1CCN(C(=O)NC2CCCCC2)CC1	i	i	i	i	i
Cc1cc(C)n(-c2ccc(C(F)(F)F)cc2[N+](=O)[O-])n1	i	i	i	-9.3*	i
O=C(CN(Cc1ccccc1Cl)C(=O)c1csnn1)NCc1ccccc1	i	i	i	i	i
c1ccc(CN2CN=C(Nc3nc4ccccc4s3)NC2)cc1	i	i	i	i	i
COc1ccc(N=c2ssnc2Cl)cc1	i	i	27*	i	i
Cn1cc([N+](=O)[O-])c(C(=O)n2cccn2)n1	i	i	i	i	i
COc1ccccc1NC(=O)CCCC(=O)OCC(F)(F)C(F)F	-6.2*	i	i	i	i
O=C(Cn1c(=O)cnc2ccccc21)N1CCN(S(=O)(=O)c2ccccc2Br)CC1	i	i	i	i	i
SMILES	MrgX1 antagonist	RGS4 inh	MrgX1 ag	RGS4 act	MrgX1 PAM
Cc1cc(NC(=O)CSc2nc3c(c(=O)n2C)SCC3)no1	i	i	i	i	i
CC(=O)Nc1sc(C)c(C)c1C(=O)OCC(=O)N(CC(C)C)c1c(N)n(Cc2ccccc2)c(=O)[nH]c1=O	i	i	i	-7.8*	i
O=P(CCCCCCCCCP(=O)(c1ccccc1)c1ccccc1)(c1ccccc1)c1ccccc1	i	i	i	-7*	i
CCCCCCCCCC[n+]1cccc2c3ccccc3ccc21	.	i	.	-10*	.
CN(C)CCOC1c2ccccc2C=Cc2ccccc21	i	i	i	-7.1*	i
Fc1cccc(Cl)c1CNC(c1ccccc1)c1ccccc1	i	i	i	-7*	i
O=C(NCc1ccccc1)c1ccccc1C(=O)c1ncc[nH]1	i	i	i	i	i
COc1ccc(OC)c(/C=N/NC(=O)c2ccc(N(C)S(=O)(=O)c3ccccc3)cc2)c1	i	i	i	i	7*
CCN(Cc1ccccc1)S(=O)(=O)c1ccc(C(=O)N(CCCN(C)C)c2nc3cc(C)cc(C)c3s2)cc1	i	i	i	i	i
COc1ccc(-c2cc(C(F)(F)F)n3ncc(C(=O)Nc4c(C)n(C)n(-c5ccccc5)c4=O)c3n2)cc1	i	i	i	i	i
Cc1cc(C)cc(-n2cccc2/C=C2/C(=N)N3C(=NC2=O)SN=C3S(C)(=O)=O)c1	i	i	i	i	i
NCC(c1ccccc1)c1c[nH]c2ccccc12 (configuration not stated)	i	i	i	i	i
CCCSc1nc2ccsc2c(=O)n1CC	i	i	i	i	i
Cc1ccc(N2C(=O)N(CC(=O)Nc3ccc(C)c(C)c3[N+](=O)[O-])C(=O)C2C)cc1 (configuration not stated)	i	i	i	i	i
Cc1ccc(NS(=O)(=O)c2ccc(C(=O)NCC(c3ccco3)N(C)C)cc2)cc1 (configuration not stated)	-4.9*	i	i	i	i
Clc1ccc(N=c2ssnc2Cl)cc1	i	i	i	i	i
